We go through 15 molecules from PubChem BioAssay.

A short description of assay [1]: RPL19A-GFP modulators, yeast TOR pathway, confirmation, cell-based, S. cerevisiae, flow cytometry, cherry picks, mother/daughter gates (AID 2270;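 active = GFP response below 50% of the DMSO control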). To be noted: S. cerevisiae RPL19A-GFP strain, 3 h, at 10 µM, stronger effect = lower value, 100 = same GFP as DMSO wells.
The nature of assay [2]: LAP4-GFP expression modulators in yeast, confirmation, cell-based, cherry picks, flow cytometry, mother/daughter gates (AID 2271;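 active = GFP response above 150% of the DMSO control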;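 note: ratio of sample to DMSO plate mean so 100% equals DMSO level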). To be noted: S. cerevisiae LAP4-GFP strain, 3 h, at 10 µM, stronger effect = higher value, 100 means same as DMSO control. The essentials:
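Material – Alexa Fluor 633-labelled Saccharomyces cerevisiae GFP-fusion strain, single-plex · Incubation – compound exposure 3 h at 30 °C, end-over-end rotation · Measured by – GFP by flow cytometry · Measure – median GFP fluorescence as percent of plate-mean DMSO wells · Control set – positive rapamycin (400 ng/mL), negative DMSO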

Assay [3] in a line: modulators of MEP2-GFP levels in yeast, confirmation, S. cerevisiae, flow cytometry GFP, cherry picks (AID 2272;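 active = GFP response above 150% of the DMSO control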;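 note: ratio of well signal to plate DMSO mean so 100% equals DMSO level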). Particulars: S. cerevisiae MEP2-GFP strain, 3 h, at 10 µM, stronger effect = higher value.
The nature of assay [4]: AGP1-GFP expression modulators, hit retest, confirmation, cell-based, flow cytometry, S. cerevisiae, cherry picks (AID 2273).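 Note: median GFP channel fluorescence over the whole cell population gate.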 Particulars: S. cerevisiae AGP1-GFP strain, 3 h, at 10 µM.
The nature of assay [5]: modulators of CIT2-GFP expression in yeast, confirmation, S. cerevisiae, GFP fusion, cherry picks, mother/daughter gates (AID 2274). To be noted: S. cerevisiae CIT2-GFP strain, flow cytometry, 3 h, at 10 µM, stronger effect = higher value.
Where [6] appears, read: measured here: daughter cell gate.
Setting [7] is: measured here: mother cell gate.
The mark [8] stands for this setting: measured here: daughter cell gate response.
Setting [9] is: measured here: mother cell gate response.

Activity calls are given as the source filed them.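 Rule for the calls, unless noted: active = GFP response above 150% of the DMSO level; inconclusive = fewer than 70 events counted for a yeast strain; inactive = the rest.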

As for `CN1/C(=C\C(=O)c2cccc(S(=O)(=O)N3CCCCC3)c2)C(C)(C)c2ccccc21`, the GFP response vs DMSO in assay [1] is 96.8% (inactive); in assay [1] (setting [6]), 97.6%; in assay [1] (setting [7]), 97.2%; in assay [3], 100% (inactive). Moreover, the results for the GFP response relative to DMSO in assay [2], in assay [2] (setting [8]) and in assay [2] (setting [9]) were 95.4% (inactive), 97.6% and 94%, respectively. In addition, the GFP response, % of DMSO was 97.2% (inactive) in assay [4], 98.3% (inactive) in assay [5], 99.1% in assay [5] (setting [6]) and 98.5% in assay [5] (setting [7]).

Turning to `CN(C)c1ccc(N=Cc2nc(-c3ccccc3)oc2OC(=O)c2cccc(Cl)c2)cc1`, the GFP response vs DMSO was 101% (inactive) in assay [1], 99.2% in assay [1] (setting [6]), 101% in assay [1] (setting [7]) and 100% (inactive) in assay [3]. Further, the GFP response relative to DMSO in assay [2] is 97.4% (inactive); in assay [2] (setting [8]), 97.2%; in assay [2] (setting [9]), 99.3%. For the same molecule, the GFP response, % of DMSO in assay [4] is 98.7% (inactive); in assay [5], 102% (inactive); in assay [5] (setting [6]) it was 99.7%; in assay [5] (setting [7]), 102%.

Regarding `COc1ccc(C(=O)NC(=S)Nc2ccc(CN3CCOCC3)cc2)cc1`, the GFP response vs DMSO in assay [1] was 101% (inactive); in assay [1] (setting [6]), 98.8%; in assay [1] (setting [7]), 99.9%; in assay [3], 99% (inactive). Moreover, the GFP response relative to DMSO was 99.5% (inactive) in assay [2], 99.1% in assay [2] (setting [8]) and 99.4% in assay [2] (setting [9]). Further, the GFP response, % of DMSO is 101% (inactive) in assay [4], 98.8% (inactive) in assay [5], 99.2% in assay [5] (setting [6]) and 98.1% in assay [5] (setting [7]).

Consider `N=C1S/C(=C\c2ccco2)C(=O)N1c1nccs1`, for which the GFP response vs DMSO is 109% (inactive) in assay [1], 108% in assay [1] (setting [6]), 100% in assay [1] (setting [7]) and 112% (inactive) in assay [3]. Further, the results for the GFP response relative to DMSO in assay [2], in assay [2] (setting [8]) and in assay [2] (setting [9]) were 168% (active), 145% and 168%, respectively. For the same molecule, the GFP response, % of DMSO in assay [4] is 95.7% (inactive); in assay [5], 108% (inactive); in assay [5] (setting [6]) it was 108%; in assay [5] (setting [7]), 103%.

For `CC(=O)SC(C[N+](=O)[O-])c1cn(C(C)=O)c2ccccc12` (stereo not given), the GFP response vs DMSO in assay [1] is 98.6% (inactive); in assay [1] (setting [6]) it was 102%; in assay [1] (setting [7]) it was 90.1%; in assay [3] it was 96.8% (inactive). The GFP response relative to DMSO in assay [2] was 242% (active); in assay [2] (setting [8]) it was 216%; in assay [2] (setting [9]), 236%. Further, the GFP response, % of DMSO in assay [4] is 98% (inactive); in assay [5] it was 94.4% (inactive); in assay [5] (setting [6]), 97.4%; in assay [5] (setting [7]), 88.2%.

As to `Cc1ccc(CN2CCSc3sccc3C2=O)cc1`, the GFP response vs DMSO in assay [1] is 84.4% (inactive); in assay [1] (setting [6]) it was 83.1%; in assay [1] (setting [7]) it was 85.5%; in assay [3], 96.8% (inactive). The GFP response relative to DMSO in assay [2] is 142% (inactive); in assay [2] (setting [8]), 130%; in assay [2] (setting [9]), 145%. Further, the GFP response, % of DMSO in assay [4] was 97.1% (inactive); in assay [5], 75.5% (inactive); in assay [5] (setting [6]), 72.1%; in assay [5] (setting [7]) it was 76%.

As to `O=S(=O)(c1ccc(-c2ccccc2)cc1)N1CCOCC1`, the GFP response vs DMSO in assay [1] was 96.7% (inactive); in assay [1] (setting [6]) it was 96.1%; in assay [1] (setting [7]), 94.8%; in assay [3], 103% (inactive). Besides, the GFP response relative to DMSO in assay [2] is 97.7% (inactive); in assay [2] (setting [8]), 97.5%; in assay [2] (setting [9]) it was 97.4%. Further, the GFP response, % of DMSO in assay [4] was 99.5% (inactive); in assay [5], 95.8% (inactive); in assay [5] (setting [6]) it was 95.8%; in assay [5] (setting [7]), 93.8%.

Take `COc1cccc(-c2nnc(NC(=O)c3ccc(S(=O)(=O)N4CC(C)OC(C)C4)cc3)o2)c1` (stereo not given): the GFP response vs DMSO was 103% (inactive) in assay [1], 103% in assay [1] (setting [6]), 102% in assay [1] (setting [7]) and 109% (inactive) in assay [3]. The values for the GFP response relative to DMSO in assay [2], in assay [2] (setting [8]) and in assay [2] (setting [9]) were 95.7% (inactive), 94.2% and 96.2%, respectively. The GFP response, % of DMSO in assay [4] was 100% (inactive); in assay [5], 100% (inactive); in assay [5] (setting [6]), 97.4%; in assay [5] (setting [7]), 99.3%.

As for `Cc1ccc(Nc2c(-c3ccccn3)nc3ccc(C)cn23)cc1`, the GFP response vs DMSO in assay [1] is 97.4% (inactive); in assay [1] (setting [6]), 106%; in assay [1] (setting [7]), 98.6%; in assay [3], 108% (inactive). Moreover, the values for the GFP response relative to DMSO in assay [2], in assay [2] (setting [8]) and in assay [2] (setting [9]) were 148% (inactive), 137% and 153%, respectively. In addition, the GFP response, % of DMSO was 82.9% (inactive) in assay [4], 105% (inactive) in assay [5], 121% in assay [5] (setting [6]) and 93.3% in assay [5] (setting [7]).

For the molecule `Cc1nn(C)c(C)c1N1C(=O)c2cccc3c(Br)ccc(c23)C1=O`, the GFP response vs DMSO was 103% (inactive) in assay [1], 102% in assay [1] (setting [6]), 103% in assay [1] (setting [7]) and 207% (active) in assay [3]. Besides, the GFP response relative to DMSO in assay [2] is 136% (inactive); in assay [2] (setting [8]) it was 137%; in assay [2] (setting [9]), 134%. Also, the GFP response, % of DMSO in assay [4] was 112% (inactive); in assay [5] it was 148% (inactive); in assay [5] (setting [6]), 152%; in assay [5] (setting [7]) it was 141%.

Consider `Cc1ccc(NC(=O)c2ccccc2)cc1`, for which the GFP response vs DMSO in assay [1] was 100% (inactive); in assay [1] (setting [6]), 99%; in assay [1] (setting [7]) it was 100%; in assay [3], 100% (inactive). For the same molecule, the GFP response relative to DMSO is 98.7% (inactive) in assay [2], 100% in assay [2] (setting [8]) and 100% in assay [2] (setting [9]). The GFP response, % of DMSO in assay [4] was 91.5% (inactive); in assay [5], 96.5% (inactive); in assay [5] (setting [6]) it was 96.5%; in assay [5] (setting [7]) it was 93.4%.

As to `Cc1cc(C)n2nc(C(=O)NC(c3ccccc3)c3ccccc3)nc2n1`, the GFP response vs DMSO in assay [1] is 98.6% (inactive); in assay [1] (setting [6]), 99.9%; in assay [1] (setting [7]), 98.2%; in assay [3], 98.8% (inactive). Also, the figures for the GFP response relative to DMSO in assay [2], in assay [2] (setting [8]) and in assay [2] (setting [9]) were 98.6% (inactive), 99.7% and 99.2%, respectively. Moreover, the GFP response, % of DMSO is 104% (inactive) in assay [4], 111% (inactive) in assay [5], 110% in assay [5] (setting [6]) and 112% in assay [5] (setting [7]).

As to `CC(=O)c1ccccc1NCC(=O)Nc1ccc(C)cc1`, the GFP response vs DMSO in assay [1] is 96.3% (inactive); in assay [1] (setting [6]), 95%; in assay [1] (setting [7]), 96%; in assay [3] it was 103% (inactive). Further, the GFP response relative to DMSO in assay [2] is 99.8% (inactive); in assay [2] (setting [8]), 98.2%; in assay [2] (setting [9]) it was 101%. Moreover, the GFP response, % of DMSO in assay [4] is 100% (inactive); in assay [5] it was 93.4% (inactive); in assay [5] (setting [6]), 95.2%; in assay [5] (setting [7]), 92.8%.

Take `OCC[n+]1ccc(/C=C/c2c[nH]c3ccccc23)cc1`: the GFP response vs DMSO in assay [1] was 108% (inactive); in assay [1] (setting [6]), 106%; in assay [1] (setting [7]) it was 108%; in assay [3], 164% (inactive). Moreover, the values for the GFP response relative to DMSO in assay [2], in assay [2] (setting [8]) and in assay [2] (setting [9]) were 140% (inactive), 143% and 141%, respectively. The GFP response, % of DMSO was 104% (inactive) in assay [4], 141% (inactive) in assay [5], 142% in assay [5] (setting [6]) and 143% in assay [5] (setting [7]).

In the case of `CCOC(=O)C(=CNNc1cccc(Cl)c1)C(=O)OCC`, the GFP response vs DMSO in assay [1] was 103% (inactive); in assay [1] (setting [6]), 102%; in assay [1] (setting [7]), 102%; in assay [3], 111% (inactive). Also, the GFP response relative to DMSO in assay [2] is 131% (inactive); in assay [2] (setting [8]), 125%; in assay [2] (setting [9]), 137%. For the same molecule, the GFP response, % of DMSO was 103% (inactive) in assay [4], 103% (inactive) in assay [5], 101% in assay [5] (setting [6]) and 104% in assay [5] (setting [7]).
